# Measured values as given in ChEMBL document CHEMBL1138932, “Synthesis and anti-hepatitis B virus activity of novel benzimidazole derivatives” (J Med Chem, 2006).
# The source made the active and inactive calls. The rule behind the calls is not given here.
# Legend:
# Hepatitis B virus = experiment: Inhibition of HBV DNA replication; type: functional, organism-based
# Method in brief: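 Antiviral assay in HepG 2.2.15 cells; read-out is cytoplasmic HBV-DNA synthesis. IC50 is the concentration giving 50% inhibition of HBV DNA synthesis.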
# HepG2 [1] = experiment: Cytotoxicity against HepG2.2.15 cells; type: functional; details: Homo sapiens
# Method in brief: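 HepG 2.2.15 cells exposed to compound; CC50 taken as the concentration required for 50% extinction of the cells.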
# HepG2 [2] = experiment: Selectivity index, CC50 for HepG2.2.15 cells/IC50 for HBV; type: functional
# Method in brief: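 Ratio CC50/IC50. CC50 is the concentration giving 50% extinction of HepG 2.2.15 cells. IC50 is the concentration giving 50% inhibition of cytoplasmic HBV-DNA synthesis.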
IC50 (Hepatitis B virus) [µM],Compound,Activity (Hepatitis B virus),CC50 (HepG2 [1]) [µM],Selectivity index (HepG2 [2])
,CS(=O)(=O)n1c(CCN2C(=O)c3ccccc3C2=O)nc2cc(Cl)c(Cl)cc21,inactive,175,
4.6,Cn1c(CCc2ccncc2)nc2cc(Cl)c(Cl)cc21,,35.8,8
0.64,O=C1c2ccccc2C(=O)N1CCc1nc2cc(F)c(F)cc2n1S(=O)(=O)c1ccccc1[N+](=O)[O-],,77,120
53.2,Cc1ccc(C(=O)n2c(CCN3C(=O)c4ccccc4C3=O)nc3cc(Cl)c(Cl)cc32)cc1,,> 1000,>19
10.3,Cn1c(CCC2CCCO2)nc2cc(Cl)c(Cl)cc21 (centres undefined),,56,5
0.5,Cc1ccc(S(=O)(=O)n2c(CN3C(=O)c4ccccc4C3=O)nc3cc(Cl)c(Cl)cc32)cc1,,90,180
3.9,CCCc1nc2cc(Cl)c(Cl)cc2n1C,,24.6,6
0.7,Cc1ccc(Cn2c(CCN3C(=O)c4ccccc4C3=O)nc3cc(Cl)c(Cl)cc32)cc1,,> 500,>714
,Cn1c(CCc2cccs2)nc2cc(Cl)c(Cl)cc21,inactive,16,
0.14,O=C1c2ccccc2C(=O)N1CCc1nc2cc(F)c(F)cc2n1S(=O)(=O)c1cccc([N+](=O)[O-])c1,,10,71
2.2,O=C1c2ccccc2C(=O)N1CCc1nc2ccccc2n1S(=O)(=O)c1ccccc1,,28,13
300,O=C1c2ccccc2C(=O)N1CCc1nc2cc(Cl)c(Cl)cc2[nH]1,,330,1
30.4,O=C1c2ccccc2C(=O)N1CCc1nc2ccccc2n1S(=O)(=O)c1cccc(C(F)(F)F)c1,,10,0.3
18.5,Cn1c(CCC2CCCCC2)nc2cc(Cl)c(Cl)cc21,,> 500,>27
,Cn1c(CCc2ccccc2)nc2cc(Cl)c(Cl)cc21,inactive,15.3,
1.2,Cc1ccc(S(=O)(=O)n2c(CCN3C(=O)c4ccccc4C3=O)nc3cc(F)c(F)cc32)cc1,,31,26
0.38,Nc1ccn([C@@H]2CS[C@H](CO)O2)c(=O)n1 [LAMIVUDINE],,> 1000,>2632
3.4,Cc1ccc(S(=O)(=O)n2c(CCN3Cc4ccccc4C3=O)nc3cc(Cl)c(Cl)cc32)cc1,,23,7
,Cn1c(CCc2ccco2)nc2cc(Cl)c(Cl)cc21,inactive,5.9,
2.2,Cc1ccc(S(=O)(=O)n2c(CCN3C(=O)c4ccccc4C3=O)nc3ccccc32)cc1,,164,75
19.4,Cc1ccc(S(=O)(=O)n2c(N3C(=O)c4ccccc4C3=O)nc3cc(Cl)c(Cl)cc32)cc1,,122,6
0.7,CC(C)c1ccc(S(=O)(=O)n2c(CCN3C(=O)c4ccccc4C3=O)nc3cc(Cl)c(Cl)cc32)cc1,,17,24
0.34,Cc1ccc(S(=O)(=O)n2c(CCCN3C(=O)c4ccccc4C3=O)nc3cc(Cl)c(Cl)cc32)cc1,,13,38
50.2,O=C1c2ccccc2C(=O)N1CCc1nc2cc(Cl)c(Cl)cc2n1S(=O)(=O)c1ccc([N+](=O)[O-])cc1,,181,4
0.9,Cn1c(CCN2C(=O)c3ccccc3C2=O)nc2cc(Cl)c(Cl)cc21,,> 1000,>1111
0.68,Cc1ccc(S(=O)(=O)n2c(CCN3C(=O)C=CC3=O)nc3cc(Cl)c(Cl)cc32)cc1,,33,49
7.2,COc1ccc(S(=O)(=O)n2c(CCN3C(=O)c4ccccc4C3=O)nc3cc(Cl)c(Cl)cc32)cc1,,189,26
2.9,Cc1ccc(S(=O)(=O)n2c(CCN3C(=O)c4ccccc4C3=O)nc3cc(Cl)c(Cl)cc32)cc1,,867,299
1.4,Cc1ccc(Cn2c(CCN)nc3cc(Cl)c(Cl)cc32)cc1,,4,3
3.2,O=C1c2ccccc2C(=O)N1CCc1nc2cc(F)c(F)cc2n1S(=O)(=O)c1ccc(C(F)(F)F)cc1,,11,3

Compound,IC50 (Hepatitis B virus) [µM],Activity (Hepatitis B virus),CC50 (HepG2 [1]) [µM],Selectivity index (HepG2 [2])
Nc1ncnc2c1ncn2CCOCP(=O)(O)O [ADEFOVIR],1.3,,203,156
